Structures are written as SMILES. The source made the active and inactive calls. The calls are words filed in the database; no cut-off is given here.

The text below walks through data of ChEMBL document CHEMBL4190305, “Dioxomorpholines and Derivatives from a Marine-Facultative Aspergillus Species” (J Nat Prod, 2017).

For assay [1], the species on record is Homo sapiens. Put plainly: Cytotoxicity against human A549/DXR cells assessed as reduction in cell viability after 72 hrs by CellTiter 96 AQueous one solution cell proliferation assay. It is filed as functional, cell-based. The method, boiled down:
(§1)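 Cells seeded at 3000–4000 per well and grown 20 h, then medium replaced by 10% fetal bovine serum medium with test compound for 72 h. Viability read by MTS-type (CellTiter 96 AQueous One) absorbance at 490 nm, relative to untreated control cells; triplicate wells per condition.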

In assay [2] the test system is MDA-MB-231. Put plainly: Cytotoxicity against human MDA-MB-231 cells harboring p53 R280K mutant assessed as reduction in cell viability after 72 hrs by CellTiter 96 AQueous one solution cell proliferation assay. The format is cell-based. As to conditions: MDA-MB-231, 72 h. A digest of the protocol: as §1
Assay [3] has as its system HCT-116. Put plainly: Cytotoxicity against p53 null human HCT116 cells assessed as reduction in cell viability after 72 hrs by CellTiter 96 AQueous one solution cell proliferation assay. It is filed as cell-based. The conditions noted are these: HCT-116, 72 h. A digest of the protocol:
as §1

The subject of assay [4] is HCT-116. The assay can be described thus: Cytotoxicity against human HCT116 cells harboring wild type p53 assessed as reduction in cell viability after 72 hrs by CellTiter 96 AQueous one solution cell proliferation assay. It is filed as cell-based. The conditions noted are these: HCT-116, 72 h. A digest of the protocol:
as §1

The test system of assay [5] is A549. Put plainly: Cytotoxicity against human A549 cells assessed as reduction in cell viability after 72 hrs by CellTiter 96 AQueous one solution cell proliferation assay. It is filed as cell-based. The conditions noted are these: A549, 72 h. A digest of the protocol: as §1
The subject of assay [6] is U2OS. The assay can be described thus: Cytotoxicity against human U2OS cells assessed as reduction in cell viability after 72 hrs by CellTiter 96 AQueous one solution cell proliferation assay. The format is cell-based. A digest of the protocol:
as §1

Assay [7] deals with A549. The assay can be described thus: Inhibition of calcein-AM efflux in human A549 cells at 10 uM after 1 hr by fluorescence assay. It is filed as functional, cell-based. A digest of the protocol:
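Vybrant multidrug resistance kit: 500 000 cells/well cultured overnight, triplicate cultures pretreated 1 h with compound (verapamil 50 μg/mL, cyclosporine A 25 μg/mL as positive controls), then 0.25 μM calcein-AM for 30 min. Cells washed twice in cold medium; intracellular calcein fluorescence read at ex 494/em 517 nm, expressed as percent calcein retention.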

Assay [8] deals with A549. Put plainly: Potentiation of doxorubicin-induced cytotoxicity against human A549 cells assessed as decrease in cell viability at 10 uM after 72 hrs by CellTiter 96 AQueous one solution cell proliferation assay. The format is functional, cell-based. The method, boiled down:
(§2)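 Seeded 3000–4000 cells/well, 20 h growth, then a range of doxorubicin concentrations alone or combined with 10 μM compound in 10% FBS medium for 72 h (DMSO vehicle). Viability by CellTiter 96 AQueous One at 490 nm versus untreated cells; triplicate wells, mean ± SEM of three independent experiments.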

The test system of assay [9] is U2OS. Put plainly: Potentiation of doxorubicin-induced cytotoxicity against human U2OS cells assessed as decrease in cell viability at 10 uM after 72 hrs by CellTiter 96 AQueous one solution cell proliferation assay. The format is functional, cell-based. A digest of the protocol: as §2
Assay [10] has as its system MDA-MB-231. The assay can be described thus: Potentiation of doxorubicin-induced cytotoxicity against p53 CRISPR-Cas9 knockout human MDA-MB-231 cells assessed as decrease in cell viability at 10 uM after 72 hrs by CellTiter 96 AQueous one solution cell proliferation assay. The format is functional, cell-based. A digest of the protocol:
as §2

Another assay relates to SAOS-2. Put plainly: Potentiation of doxorubicin-induced cytotoxicity against p53 null human Saos2 cells assessed as decrease in cell viability at 10 uM after 72 hrs by CellTiter 96 AQueous one solution cell proliferation assay. It is filed as functional, cell-based. The method, boiled down:
as §2

The species named for assay [11] is Homo sapiens. The assay can be described thus: Inhibition of Pgp in human A549/DXR cells assessed as reduction in calcein-AM efflux after 1 hr by fluorescence assay.

With `C=CC(C)(C)[C@]1(C[C@H](NC(=O)[C@@H](O)Cc2ccccc2)C(=O)O)C(=O)Nc2c(O)cccc21`, in the assay listed under Homo sapiens [1], the Activity result is “Dose-dependent effect”. Moreover, the IC50 with MDA-MB-231 [2], with HCT-116 [3], with HCT-116 [4], with A549 [5] and in the assay on U2OS [6] was over 50 µM each time. Further, the inhibition entry in the assay on A549 [7] is “Active”. Moreover, the outcome in the assay on A549 [8], in the assay on U2OS [9], in the assay on MDA-MB-231 [10] and with SAOS-2 was Active. The inhibition entry in the assay filed under Homo sapiens [11] was “Dose-dependent effect”.

As for `C=CC(C)(C)c1[nH]c2ccccc2c1C[C@H](NC(=O)[C@@H](O)Cc1ccccc1)C(=O)O`, the Activity result in the assay listed under Homo sapiens [1] is “Dose-dependent effect”. Further, the IC50 in the assay on MDA-MB-231 [2], in the assay with HCT-116 [3], in the assay with HCT-116 [4], with A549 [5] and with U2OS [6] was over 50 µM each time. The inhibition result in the assay with A549 [7] was “Active”. Further, the result in the assay on A549 [8], in the assay on U2OS [9], with MDA-MB-231 [10] and with SAOS-2 was Active. Moreover, in the assay listed under Homo sapiens [11], the inhibition entry is “Dose-dependent effect”.

`C=CC(C)(C)[C@]12Nc3c(O)cccc3[C@@]1(O)C[C@H]1C(=O)O[C@@H](Cc3ccccc3)C(=O)N12`: the Activity entry in the assay listed under Homo sapiens [1] was “Dose-dependent effect”. Besides, the IC50 in the assay with MDA-MB-231 [2], in the assay on HCT-116 [3], with HCT-116 [4], in the assay on A549 [5] and in the assay on U2OS [6] was over 50 µM throughout. In addition, the inhibition entry in the assay with A549 [7] was “Active”. Moreover, the outcome in the assay on A549 [8], with U2OS [9], in the assay with MDA-MB-231 [10] and with SAOS-2 was Active. In addition, the inhibition result in the assay listed under Homo sapiens [11] was “Dose-dependent effect”.

As a reminder, the IC50 is the concentration that gives 50% inhibition.
